Laboratory results as given in ChEMBL document CHEMBL2016529, “Synthesis and biological evaluation of novel potent angiotensin II receptor antagonists with anti-hypertension effect” (Bioorg Med Chem, 2012).
Calls of active or inactive are those of the source. No cut-off for these calls is given here.

Columns and labels:
Rattus norvegicus [1] = assay: Toxicity in rat spontaneous hypertensive model assessed as effect on heart rate at 15 mg/kg, po; format: organism-based; parameters: dose 15 mg/kg, route oral; conditions: in vivo
Summary of the method: (§1)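 Male spontaneously hypertensive rats, randomized into groups of ten. Compound suspended in 0.5% sodium carboxymethyl cellulose and given orally once at 15 or 30 mg/kg. Negative controls received the same volume of vehicle, and valsartan and irbesartan at equal doses served as positive controls. Blood pressure (SBP, DBP) and heart rate were monitored over 0–10 h after dosing with a biological signal analysis system.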

Rattus norvegicus [2] = assay: Antihypertensive activity in rat spontaneous hypertensive model assessed as reduction in diastolic blood pressure at 15 mg/kg, po up to 10 hrs; format: functional, organism-based; parameters: dose 15 mg/kg; conditions: Artery; summary of the method: as §1
Rattus norvegicus [3] = assay: Antihypertensive activity in rat spontaneous hypertensive model assessed as time of maximum effect on diastolic blood pressure at 30 mg/kg, po; format: functional, Artery; summary of the method: as §1
Rattus norvegicus [4] = assay: Toxicity in rat spontaneous hypertensive model assessed as effect on heart rate at 30 mg/kg, po; format: organism-based; parameters: dose 30 mg/kg, route oral; conditions: in vivo; summary of the method: as §1
Rattus norvegicus [5] = assay: Antihypertensive activity in rat spontaneous hypertensive model assessed as reduction in systolic blood pressure at 30 mg/kg, po up to 10 hrs; format: functional, organism-based; parameters: dose 30 mg/kg; conditions: Artery; summary of the method: as §1
Rattus norvegicus [6] = assay: Antihypertensive activity in rat spontaneous hypertensive model assessed as reduction in diastolic blood pressure at 30 mg/kg, po up to 10 hrs; format: functional, organism-based; parameters: dose 30 mg/kg; conditions: Artery; summary of the method: as §1
Rattus norvegicus [7] = assay: Antihypertensive activity in rat spontaneous hypertensive model assessed as time of maximum effect on systolic blood pressure at 30 mg/kg, po; format: functional, Artery; summary of the method: as §1
Rattus norvegicus [8] = species on record: Rattus norvegicus; assay: (§2) Displacement of [I125]angiotensin2 from AT1 receptor in Sprague-Dawley rat VSMC after 2.5 hrs by gamma spectrophotometry
Summary of the method: (§3)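 Smooth muscle cells from rat aorta were isolated by collagenase digestion (1 h, 37 °C) and grown in DMEM with 15% FBS. Quiescent, confluent monolayers were incubated in PBS with 0.1 nM 125I-Ang II and compound at final 1×10^-12 to 1×10^-6 M for 2.5 h at 4 °C. Nonspecific binding was defined with 1×10^-6 M competitor. Cells were washed three times, lysed in 0.1 M NaOH, and bound radioactivity was gamma counted.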

[9] = as §2; summary of the method: as §3
Rattus norvegicus [10] = assay: Antihypertensive activity in rat spontaneous hypertensive model assessed as reduction in systolic blood pressure at 15 mg/kg, po up to 10 hrs; format: functional, organism-based; parameters: dose 15 mg/kg; conditions: Artery; summary of the method: as §1
[11] = Acute toxicity in intragastrically dosed ICR rat; format: organism-based; conditions: in vivo, po
Summary of the method: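 ICR rats (6–8 weeks, individually weighed) dosed intragastrically at 1000.0–5000.0 mg/kg (six dose levels); daily survival over 14 days. LD50 with 95% confidence limits obtained by logistic regression (GLM) curve fitting of 14-day mortality data.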

[12] = Acute toxicity in ICR rat assessed as mortality at 2236.1 mg/kg, administered intragastrically after 14 days relative to control; format: organism-based; parameters: dose 2236.1 mg/kg, route intragastric; conditions: in vivo, po, read-out: Activity
Summary of the method: (§4)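 Normal ICR rats, 6–8 weeks, weighed individually; single intragastric doses of 5000.0, 3823.6, 2924.0, 2236.1, 1710.0 or 1000.0 mg/kg. Survival checked daily for two weeks. Animals observed continuously for physical signs of toxicity (skin changes, mobility, aggressiveness, respiratory movements). Survivors dissected at the end and organs examined for pathological changes.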

[13] = Acute toxicity in ICR rat assessed as mortality at 5000 mg/kg, administered intragastrically after 14 days relative to control; format: organism-based; parameters: dose 5000 mg/kg, route intragastric; conditions: in vivo, po, read-out: Activity; summary of the method: as §4
Rattus norvegicus [14] = assay: Acute toxicity in ICR rat assessed as hypokinetic beginning at 1710 mg/kg, administered intragastrically after 5 hrs; format: organism-based; parameters: dose 1710 mg/kg, route intragastric; conditions: in vivo, po; summary of the method: as §4
Rattus norvegicus [15] = assay: Acute toxicity in ICR rat assessed as hypokinetic beginning at 5000 mg/kg, administered intragastrically after 5 hrs; format: organism-based; parameters: dose 5000 mg/kg, route intragastric; conditions: in vivo, po; summary of the method: as §4
[16] = Acute toxicity in ICR rat assessed as mortality at 2924 mg/kg, administered intragastrically after 14 days relative to control; format: organism-based; parameters: dose 2924 mg/kg, route intragastric; conditions: in vivo, po, read-out: Activity; summary of the method: as §4
Rattus norvegicus [17] = assay: Acute toxicity in ICR rat assessed as weight loss at 1000 mg/kg, administered intragastrically after 2 weeks; format: organism-based; parameters: dose 1000 mg/kg, route intragastric; conditions: in vivo, po, 336 h; summary of the method: as §4
Rattus norvegicus [18] = assay: Acute toxicity in ICR rat assessed as weight loss at 2924 mg/kg, administered intragastrically after 2 weeks; format: organism-based; parameters: dose 2924 mg/kg, route intragastric; conditions: in vivo, po, 336 h; summary of the method: as §4
Rattus norvegicus [19] = assay: Acute toxicity in ICR rat assessed as weight loss at 3823.6 mg/kg, administered intragastrically after 2 weeks; format: organism-based; parameters: dose 3823.6 mg/kg, route intragastric; conditions: in vivo, po, 336 h; summary of the method: as §4
Rattus norvegicus [20] = assay: Acute toxicity in ICR rat assessed as weight loss at 2236.1 mg/kg, administered intragastrically after 2 weeks; format: organism-based; parameters: dose 2236.1 mg/kg, route intragastric; conditions: in vivo, po, 336 h; summary of the method: as §4
[21] = Acute toxicity in ICR rat assessed as mortality at 3823.6 mg/kg, administered intragastrically after 14 days relative to control; format: organism-based; parameters: dose 3823.6 mg/kg, route intragastric; conditions: in vivo, po, read-out: Activity; summary of the method: as §4
Rattus norvegicus [22] = assay: Acute toxicity in ICR rat assessed as weight loss at 5000 mg/kg, administered intragastrically after 2 weeks; format: organism-based; parameters: dose 5000 mg/kg, route intragastric; conditions: in vivo, po, 336 h; summary of the method: as §4
Rattus norvegicus [23] = assay: Acute toxicity in ICR rat assessed as hypokinetic beginning at 2236.1 mg/kg, administered intragastrically after 5 hrs; format: organism-based; parameters: dose 2236.1 mg/kg, route intragastric; conditions: in vivo, po; summary of the method: as §4
Rattus norvegicus [24] = assay: Acute toxicity in ICR rat assessed as hypokinetic beginning at 1000 mg/kg, administered intragastrically after 5 hrs; format: organism-based; parameters: dose 1000 mg/kg, route intragastric; conditions: in vivo, po; summary of the method: as §4
Rattus norvegicus [25] = assay: Acute toxicity in ICR rat assessed as hypokinetic beginning at 3823.6 mg/kg, administered intragastrically after 5 hrs; format: organism-based; parameters: dose 3823.6 mg/kg, route intragastric; conditions: in vivo, po; summary of the method: as §4
Rattus norvegicus [26] = assay: Acute toxicity in ICR rat assessed as hypokinetic beginning at 2924 mg/kg, administered intragastrically after 5 hrs; format: organism-based; parameters: dose 2924 mg/kg, route intragastric; conditions: in vivo, po; summary of the method: as §4
[27] = Acute toxicity in ICR rat assessed as mortality at 1710 mg/kg, administered intragastrically after 14 days relative to control; format: organism-based; parameters: dose 1710 mg/kg, route intragastric; conditions: in vivo, po, read-out: Activity; summary of the method: as §4
Rattus norvegicus [28] = assay: Acute toxicity in ICR rat assessed as weight loss at 1710 mg/kg, administered intragastrically after 2 weeks; format: organism-based; parameters: dose 1710 mg/kg, route intragastric; conditions: in vivo, po, 336 h; summary of the method: as §4
[29] = Acute toxicity in ICR rat assessed as mortality at 1000 mg/kg, administered intragastrically after 14 days relative to control; format: organism-based; parameters: dose 1000 mg/kg, route intragastric; conditions: in vivo, po, read-out: Activity; summary of the method: as §4

inhibition (Rattus norvegicus [8])	IC50 [9] [nM]	Ki [9] [nM]	Structure (SMILES)	Activity (Rattus norvegicus [1])	Activity (Rattus norvegicus [2])	Time (Rattus norvegicus [3]) [h]	Activity (Rattus norvegicus [4])	Activity (Rattus norvegicus [5])	Activity (Rattus norvegicus [6])	Time (Rattus norvegicus [7]) [h]	Activity (Rattus norvegicus [10])	other results
Dose-dependent effect	1.6	1.03	CCC(=O)N(Cc1ccc(-c2ccccc2-c2nc(=O)o[nH]2)cc1)[C@H](C(=O)O)C(C)C	Non-toxic	Active	3	Non-toxic	Active	Active	3	Active	–
Dose-dependent effect	18	12.2	CCCCC(=O)N(Cc1ccc(-c2ccccc2-c2nc(=O)o[nH]2)cc1)[C@@H](Cc1ccccc1)C(=O)O	Non-toxic	inactive	–	Non-toxic	inactive	inactive	–	inactive	–
Dose-dependent effect	20.8	14.1	CCCC(=O)N(Cc1ccc(-c2cc(F)ccc2-c2noc(=O)[nH]2)cc1)[C@H](C(=O)O)C(C)C	Non-toxic	–	3	Non-toxic	Active	Active	3	–	–
Dose-dependent effect	26.5	17.9	CCCC(=O)N(Cc1ccc(-c2ccccc2-c2nc(=O)o[nH]2)cc1)[C@@H](Cc1ccccc1)C(=O)O	Non-toxic	inactive	–	Non-toxic	inactive	inactive	–	inactive	–
–	–	–	CCCCc1nc(Cl)c(CO)n1Cc1ccc(-c2ccccc2-c2nn[nH]n2)cc1 [LOSARTAN]	–	–	–	–	–	–	–	–	LD50 [11]: 2250 mg/kg
Dose-dependent effect	0.58	0.41	CCCCC1=NC2(CCCC2)C(=O)N1Cc1ccc(-c2ccccc2-c2nnn[nH]2)cc1 [IRBESARTAN]	Non-toxic	Active	3	Non-toxic	Active	Active	3	Active	–
Dose-dependent effect	10.2	6.88	CCCCC(=O)N(Cc1ccc(-c2ccccc2-c2nc(=O)o[nH]2)cc1)[C@@H](CC(C)C)C(=O)O	Non-toxic	inactive	–	Non-toxic	inactive	inactive	–	inactive	–
Dose-dependent effect	9.82	6.65	CCCCC(=O)N(Cc1ccc(-c2ccccc2-c2nc(=O)o[nH]2)cc1)[C@H](C(=O)O)C(C)C	Non-toxic	Active	3	Non-toxic	Active	Active	3	Active	–
Dose-dependent effect	36	24.3	CCCC(=O)N(Cc1ccc(-c2ccccc2-c2nc(=O)o[nH]2)cc1)[C@@H](CC(C)C)C(=O)O	Non-toxic	Active	3	Non-toxic	Active	Active	3	Active	–

Structure (SMILES)	inhibition (Rattus norvegicus [8])	IC50 [9] [nM]	Ki [9] [nM]	Activity (Rattus norvegicus [1])	Activity (Rattus norvegicus [2])	Time (Rattus norvegicus [3]) [h]	Activity (Rattus norvegicus [4])	Activity (Rattus norvegicus [5])	Activity (Rattus norvegicus [6])	Time (Rattus norvegicus [7]) [h]	Activity (Rattus norvegicus [10])	other results
CCCCC(=O)N(Cc1ccc(-c2ccccc2-c2nnn[nH]2)cc1)[C@H](C(=O)O)C(C)C [VALSARTAN]	Dose-dependent effect	2.64	2.22	Non-toxic	Active	–	Non-toxic	–	–	–	Active	LD50 [11]: 308 mg/kg
CCCC(=O)N(Cc1ccc(-c2ccccc2-c2nc(=O)o[nH]2)cc1)[C@H](C(=O)O)C(C)C	Dose-dependent effect	0.49	0.33	Non-toxic	Active	3	Non-toxic	Active	Active	3	Active	mortality at 336 h [12]: 50%; mortality at 336 h [13]: 100%; Activity (Rattus norvegicus [14]): Toxic; Activity (Rattus norvegicus [15]): Toxic; mortality at 336 h [16]: 60%; Activity (Rattus norvegicus [17]): Non-toxic; Activity (Rattus norvegicus [18]): Non-toxic; Activity (Rattus norvegicus [19]): Non-toxic; LD50 [11]: 2320 mg/kg; Activity (Rattus norvegicus [20]): Non-toxic; mortality at 336 h [21]: 80%; Activity (Rattus norvegicus [22]): Non-toxic; Activity (Rattus norvegicus [23]): Toxic; Activity (Rattus norvegicus [24]): Non-toxic; Activity (Rattus norvegicus [25]): Toxic; Activity (Rattus norvegicus [26]): Toxic; mortality at 336 h [27]: 30%; Activity (Rattus norvegicus [28]): Non-toxic; mortality at 336 h [29]: 0%
